The values below come from ChEMBL document CHEMBL2440054, “Largazole Arrests Cell Cycle at G1 Phase and Triggers Proteasomal Degradation of E2F1 in Lung Cancer Cells” (ACS Med Chem Lett, 2013).

A word on the IC50: it is the concentration needed to halve the response being measured. A lower IC50 goes with greater potency.

Experiment [1] concerns the target Histone deacetylase 1 (Homo sapiens) (UniProt Q13547). As to conditions: 16HBE, 0.1 uM.
Experiment [2] relates to A549. Briefly: Upregulation of p27 protein expression in human A549 cells at 0.1 uM after 12 hrs by Western blotting analysis. The experiment is classed as functional, cell-based. A digest of the protocol:
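A549 cells exposed to 0.1 μM over a time course, then lysed and Western blotted for G1 regulators including p21 and p27.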
Background: In western blotting, separated proteins are transferred to a membrane and probed.

For experiment [3], the system named is A549. Kind of experiment: Downregulation of E2F1 protein expression in human A549 cells at 0.1 uM by Western blotting analysis. The experiment is classed as functional, cell-based. As to conditions: TDE = time-dependent effect. A digest of the protocol:
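A549 cells treated with 0.1 μM largazole over a time course, or with a range of concentrations for 12 h. Lysates Western blotted for E2F1.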

In experiment [4] the target is Histone deacetylase 1 (Homo sapiens) (UniProt Q13547). As to conditions: A549, 0.1 uM.
Experiment [5] concerns NCI-H460. Kind of experiment: Cell cycle arrest in human NCI-H460 cells assessed as accumulation at G1 phase at 0.06 uM after 24 hrs by propidium iodide staining-based flow cytometric analysis (reference value: 58.9%). It is filed as functional. On the technique in general: A flow cytometer gives signals particle by particle.
Experiment [6] is described as follows: Cytotoxicity against human GLC82 cells after 48 hrs by CCK-8 assay. The experiment is classed as functional, cell-based. As to conditions: GLC82, 48 h. The method, boiled down:
(§1)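 Cells treated with a range of largazole concentrations for 48 h. Proliferation read by CCK-8 assay; IC50 derived from the concentration series.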
In general terms: Formazan colour is commonly taken as a measure of viable cells.

The target in experiment [7] is Histone deacetylase 1 (Homo sapiens) (UniProt Q13547). The note with it: NCI-H1975, 0.1 uM.
Experiment [8] relates to NCI-H460. Kind of experiment: Growth inhibition of human NCI-H460 cells at 0.1 uM after 24 to 48 hrs by trypan blue exclusion assay. The experiment is classed as functional, cell-based. The method, boiled down:
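Cells treated with largazole for indicated times. Viability evaluated by trypan blue exclusion.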

The target in experiment [9] is Transcription factor E2F1 (Homo sapiens) (UniProt Q01094). Kind of experiment: Induction of E2F1 degradation in human L78 cells at 0.1 uM after 12 to 24 hrs by Western blotting analysis. It is filed as cell-based. The method, boiled down:
(§2)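 Each cell line (16-HBE, 95D, L78, H1975, H460) treated with 0.1 μM largazole for indicated times. Lysates Western blotted for E2F1.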

The subject of experiment [10] is A549. Briefly: Downregulation of E2F1 in human A549 cell nucleus at 0.1 uM after 6 to 24 hrs by Western blotting analysis. It is filed as functional, cell-based. The method, boiled down: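 A549 cells exposed to 0.1 μM largazole for indicated times. Cytoplasmic and nuclear fractions separated, then Western blotted for E2F1.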
Experiment [11] deals with A549. Briefly: Induction of apoptosis in human A549 cells assessed as increase in cleaved caspase-3 level at 0.1 uM after 48 hrs by Western blotting analysis. It is filed as functional, cell-based. The method, boiled down: (§3)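 A549 cells exposed to 0.1 μM for a time course, then lysed and Western blotted. Read-outs are pro- and cleaved caspase-9, pro- and active caspase-3, and cleaved PARP.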

Experiment [12] has as its system NCI-H460. Kind of experiment: Cell cycle arrest in human NCI-H460 cells assessed as accumulation at G1 phase at 0.1 uM after 24 hrs by propidium iodide staining-based flow cytometric analysis (reference value: 58.9%). It is filed as functional.
In experiment [13] the test system is A549. Kind of experiment: Induction of apoptosis in human A549 cells assessed as increase in cleaved caspase-9 level at 0.1 uM after 48 hrs by Western blotting analysis. It is filed as functional, cell-based. A digest of the protocol:
as §3

Experiment [14] addresses Histone deacetylase 1 (Homo sapiens) (UniProt Q13547). The note with it: A549, 0.1 uM. This is another data set of the same source.
Experiment [15] addresses Transcription factor E2F1 (Homo sapiens) (UniProt Q01094). Kind of experiment: Induction of E2F1 degradation in human A549 cells at 0.1 uM after 12 hrs by Western blotting analysis in presence of proteasome inhibitor MG-132. It is filed as cell-based. A digest of the protocol:
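A549 cells pretreated 2 h with bortezomib (100 nM) or MG-132 (10 μM), then given largazole 0.1 μM for a further 12 h. Lysates Western blotted for E2F1.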

For experiment [16], the system named is A549. Kind of experiment: Effect on CDK4 protein expression in human A549 cells at 0.1 uM after 6 to 36 hrs by Western blotting analysis. The experiment is classed as functional, cell-based. The method, boiled down:
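A549 cells exposed to 0.1 μM largazole over a time course, lysed, and Western blotted for cyclin D1, CDK2, CDK4, p21 and p27.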

The target in experiment [17] is Transcription factor E2F1 (Homo sapiens) (UniProt Q01094). Kind of experiment: Induction of E2F1 degradation in human 16HBE cells at 0.1 uM after 12 to 24 hrs by Western blotting analysis. The experiment is classed as cell-based. The method, boiled down:
as §2

The subject of experiment [18] is A549. Kind of experiment: Induction of apoptosis in human A549 cells assessed as downregulation of pro-caspase-9 protein expression at 0.1 uM after 48 hrs by Western blotting analysis. It is filed as functional, cell-based. The method, boiled down: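 A549 cells given largazole 0.1 μM for indicated times, lysed, and Western blotted for pro-/cleaved caspase-9, caspase-8, pro-/active caspase-3 and PARP.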

Experiment [19] relates to A549. Kind of experiment: Cytotoxicity against human A549 cells after 48 hrs by CCK-8 assay. The experiment is classed as functional, cell-based. As to conditions: A549, 48 h. The method, boiled down: as §1
Experiment [20] concerns NCI-H460. Briefly: Cell cycle arrest in human NCI-H460 cells assessed as accumulation at G2 phase at 0.06 uM after 24 hrs by propidium iodide staining-based flow cytometric analysis (reference value: 9.5%). It is filed as functional.
The test system of experiment [21] is A549. Briefly: Cell cycle arrest in human A549 cells assessed as accumulation at G1 phase at 0.06 uM after 24 hrs by propidium iodide staining-based flow cytometric analysis (reference value: 48.3%). It is filed as functional.

Structures are written as SMILES. The source made the active and inactive calls. No cut-off for these calls is given here.

Transcription factor E2F1 (Homo sapiens), sequence (Q01094 whole entry): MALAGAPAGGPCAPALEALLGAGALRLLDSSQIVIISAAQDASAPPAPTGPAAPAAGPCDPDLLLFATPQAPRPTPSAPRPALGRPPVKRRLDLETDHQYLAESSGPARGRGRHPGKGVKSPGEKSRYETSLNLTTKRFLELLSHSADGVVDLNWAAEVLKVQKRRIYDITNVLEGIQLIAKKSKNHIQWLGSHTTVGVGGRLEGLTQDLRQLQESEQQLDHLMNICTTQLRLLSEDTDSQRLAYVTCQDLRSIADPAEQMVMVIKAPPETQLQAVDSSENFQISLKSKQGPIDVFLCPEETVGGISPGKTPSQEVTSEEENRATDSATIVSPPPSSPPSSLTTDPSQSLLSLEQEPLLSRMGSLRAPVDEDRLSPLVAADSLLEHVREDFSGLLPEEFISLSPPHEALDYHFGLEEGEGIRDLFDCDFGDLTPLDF
Histone deacetylase 1 (Homo sapiens), sequence (Q13547 whole entry): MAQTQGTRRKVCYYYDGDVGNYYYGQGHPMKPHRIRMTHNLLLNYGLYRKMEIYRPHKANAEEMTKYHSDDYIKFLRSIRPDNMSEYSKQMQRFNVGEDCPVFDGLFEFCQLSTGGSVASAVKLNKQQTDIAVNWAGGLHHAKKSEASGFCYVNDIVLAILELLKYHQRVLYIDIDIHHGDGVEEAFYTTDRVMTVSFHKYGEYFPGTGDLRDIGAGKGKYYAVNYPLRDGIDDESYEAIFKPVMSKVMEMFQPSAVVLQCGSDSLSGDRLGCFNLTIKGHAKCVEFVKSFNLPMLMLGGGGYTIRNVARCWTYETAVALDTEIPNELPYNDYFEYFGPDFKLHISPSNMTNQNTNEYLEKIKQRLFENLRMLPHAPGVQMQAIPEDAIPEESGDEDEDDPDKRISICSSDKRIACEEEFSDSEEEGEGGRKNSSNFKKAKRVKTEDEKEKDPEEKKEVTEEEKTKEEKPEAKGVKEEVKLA

On to `CCCCCCCC(=O)SCC/C=C/[C@@H]1CC(=O)NCc2nc(cs2)C2=N[C@@](C)(CS2)C(=O)N[C@@H](C(C)C)C(=O)O1` [LARGAZOLE], for which the inhibition entry in [1], in [4], in experiment [7] and in experiment [14] was “Active” each time. The outcome (in the experiment on A549 [2]; in experiment [9]; in the experiment with A549 [10]; with A549 [11]; in the experiment with A549 [13]; with A549 [18]) was Active. The Activity entry in the experiment with A549 [3] is “tde”; with NCI-H460 [5] it was 78.8%; in the experiment with NCI-H460 [12], 84.1%; in the experiment with NCI-H460 [20], 10.8%; with A549 [21], 90.4%. Also, the IC50 in [6] is 190 nM; in the experiment with A549 [19] it was 77 nM. In the experiment with NCI-H460 [8], the “growth inhibition (GI)” value was “Active”. Further, the result (in experiment [15]; in the experiment with A549 [16]; in experiment [17]) was inactive.
